Assay results: ChEMBL document CHEMBL1136967, “High-affinity, non-nucleotide-derived competitive antagonists of platelet P2Y12 receptors” (J Med Chem, 2009)

Key:
P2Y purinoceptor 12 [1] = target: T1, P2Y purinoceptor 12 (Homo sapiens, UniProt Q9H244); experiment: Displacement of [3H]PSB0413 from human platelet P2Y12 receptor
In short: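 Membranes from outdated human blood-bank platelets (4-5 days post-donation), washed, centrifuged, homogenized, stored at -80 °C. 100 µg protein incubated with 5 nM [³H]PSB-0413 in 50 mM Tris-HCl pH 7.4 for 1 h at rt, then filtered over GF/B. Nonspecific binding with 1 mM ADP. Screen at 10 µM. Ki from curves of 6-7 concentrations over 3 log units. At least three experiments in triplicate.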

Homo sapiens [2] = species on record: Homo sapiens; experiment: Selectivity for human platelet P2Y12 receptor over human P2X2 receptor
Homo sapiens [3] = species on record: Homo sapiens; experiment: Selectivity for human platelet P2Y12 receptor over human P2Y1 receptor
Homo sapiens [4] = species on record: Homo sapiens; experiment: Selectivity for human platelet P2Y12 receptor over human P2Y2 receptor
Homo sapiens [5] = species on record: Homo sapiens; experiment: Selectivity for human platelet P2Y12 receptor over human P2Y4 receptor
Homo sapiens [6] = species on record: Homo sapiens; experiment: Selectivity for human platelet P2Y12 receptor over human P2X4 receptor
P2Y purinoceptor 12 [7] = target: T1, P2Y purinoceptor 12; experiment: Displacement of [3H]PSB0413 from human platelet P2Y12 receptor at 10 uM
In short: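 Human platelet membranes (100 µg protein) incubated with 5 nM [3H]PSB-0413 and test compound at 10 µM in 50 mM Tris-HCl pH 7.4 for 1 h at rt, then filtered over GF/B. Nonspecific binding defined with 1 mM ADP; result expressed as % inhibition of radioligand binding.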

[8] = Cytotoxicity against human 1321N1 cells at 1 uM after 72 hrs to 144 hrs by MTT assay; assay type: functional
In short: (§1)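 1321N1 astrocytoma and 1539 melanoma cells grown in DMEM with 10% FCS and penicillin/streptomycin at 37 °C, 5% CO2. Seeded at 2000 cells/well for 24 h, then medium replaced and compound added from 10 mM DMSO stocks (final DMSO 1%). Incubation 72-144 h, then MTT (5 mg/mL stock) for 1 h. Formazan dissolved in DMSO, A570 read against 690 nm reference. Viability relative to 1% DMSO wells; triplicates, 3-8 experiments.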

[9] = Cytotoxicity against human 1539 cells at 100 uM after 72 hrs to 144 hrs by MTT assay; assay type: functional; in short: as §1
[10] = Cytotoxicity against human 1321N1 cells at 0.1 uM after 72 hrs to 144 hrs by MTT assay; assay type: functional; in short: as §1
[11] = Cytotoxicity against human 1539 cells at 1 uM after 72 hrs to 144 hrs by MTT assay; assay type: functional; in short: as §1
[12] = Cytotoxicity against human 1539 cells at 0.1 uM after 72 hrs to 144 hrs by MTT assay; assay type: functional; in short: as §1
[13] = Cytotoxicity against human 1321N1 cells at 100 uM after 72 hrs to 144 hrs by MTT assay; assay type: functional; in short: as §1
P2Y purinoceptor 12 [14] = target: T1, P2Y purinoceptor 12; experiment: Antagonist activity at P2Y12 receptor expressed in human astrocytoma cells assessed as right shift of concentration response curve; assay type: functional, cell-based
[15] = Toxicity in po dosed rat; assay type: organism-based; details: in vivo
[16] = Cytotoxicity against human 1321N1 cells after 72 hrs to 144 hrs by MTT assay; assay type: functional, cell-based
In short: (§2)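 Cells grown in DMEM with 10% fetal calf serum, penicillin and streptomycin at 37 °C, 5% CO₂. Seeded at 2000 cells/well, 24 h, then medium renewed and compounds added (DMSO stocks; final DMSO 1%) at 0.1, 1 and 100 µM, or full dose-inhibition curves. Exposure 72-144 h. MTT 1 h, crystals dissolved in DMSO, absorbance 570 nm (reference 690 nm). Viability relative to 1% DMSO wells. Triplicates, 3-8 experiments.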

[17] = Cytotoxicity against human 1539 cells after 72 hrs to 144 hrs by MTT assay; assay type: functional, cell-based; in short: as §2

T1 sequence (Q9H244 whole entry): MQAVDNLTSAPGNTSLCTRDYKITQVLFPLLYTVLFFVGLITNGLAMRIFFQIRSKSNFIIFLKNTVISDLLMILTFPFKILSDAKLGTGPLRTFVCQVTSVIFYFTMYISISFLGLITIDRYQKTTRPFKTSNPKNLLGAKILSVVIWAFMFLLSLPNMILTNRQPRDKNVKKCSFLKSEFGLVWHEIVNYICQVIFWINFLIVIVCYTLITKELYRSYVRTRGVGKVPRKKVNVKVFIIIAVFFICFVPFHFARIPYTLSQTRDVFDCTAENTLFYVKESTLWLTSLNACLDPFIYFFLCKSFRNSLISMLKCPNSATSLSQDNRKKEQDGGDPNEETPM

SMILES	Ki (P2Y purinoceptor 12 [1]) [µM]	inhibition (P2Y purinoceptor 12 [7]) [%]	further results
Nc1c(S(=O)(=O)O)cc(Nc2ccc(Nc3ccccc3)c(C(=O)O)c2)c2c1C(=O)c1ccccc1C2=O	0.021	–	–
Nc1c(S(=O)(=O)O)cc(Nc2ccc(Nc3ncccn3)c(S(=O)(=O)O)c2)c2c1C(=O)c1ccccc1C2=O	–	–	fold change (FC) (Homo sapiens [2]): 100; fold change (FC) (Homo sapiens [3]): 100; fold change (FC) (Homo sapiens [4]): 100; fold change (FC) (Homo sapiens [5]): 100; fold change (FC) (Homo sapiens [6]): 100
COC(=O)c1cc(O)c2c(c1)C(=O)c1cccc(O)c1C2=O [RHEIN METHYLESTER]	> 10	2	–
Nc1c(S(=O)(=O)[O-])cc(Nc2ccc(Cl)cc2)c2c1C(=O)c1ccccc1C2=O.[Na+]	–	–	Activity [8]: 116%; Activity [9]: 129%; Activity [10]: 117%; Activity [11]: 95%; Activity [12]: 99%; Activity [13]: 120%
Nc1c(S(=O)(=O)O)cc(Nc2ccc(Nc3ccccc3)c(S(=O)(=O)O)c2)c2c1C(=O)c1ccccc1C2=O	–	–	Kb (P2Y purinoceptor 12 [14]): 0.0004 µM; pKb (P2Y purinoceptor 12 [14]): 9.4
Nc1c(S(=O)(=O)O)cc(NCCc2ccccc2)c2c1C(=O)c1ccccc1C2=O	> 10	16	–
Nc1c(S(=O)(=O)[O-])cc(Nc2cccc3ccccc23)c2c1C(=O)c1ccccc1C2=O.[Na+]	> 10	25	Activity [8]: 126%; Activity [9]: 89%; Activity [10]: 114%; Activity [11]: 95%; Activity [12]: 96%; Activity [13]: 116%
CC(=O)Nc1ccc(Nc2cc(S(=O)(=O)O)c(N)c3c2C(=O)c2ccccc2C3=O)cc1	> 10	4	–
COc1cccc2c1C(=O)c1c(O)c3c(c(O)c1C2=O)C[C@@](O)(C(=O)CO)C[C@@H]3O[C@H]1C[C@H](N)[C@H](O)[C@H](C)O1 [DOXORUBICIN]	> 10	7	–
Cc1cc(C)c(Nc2cc(S(=O)(=O)O)c(N)c3c2C(=O)c2ccccc2C3=O)c(C)c1 [ACID BLUE 129]	> 10	30	–
CN(C)[C@@H]1C(O)=C(C(N)=O)C(=O)[C@@]2(O)C(O)=C3C(=O)c4c(O)ccc(Cl)c4[C@@](C)(O)[C@H]3C[C@@H]12 [CHLORTETRACYCLINE]	> 10	6	–
Cc1cc(O)c2c(c1)Cc1cc(O)cc(O)c1C2=O [EMODIN ANTHRONE]	> 10	1	–
Nc1ccc(-c2ccc(N)c3c2C(=O)c2ccccc2C3=O)c2c1C(=O)c1ccccc1C2=O	–	–	LD50 [15]: > 5000 mg/kg
CN(C)[C@@H]1C(O)=C(C(N)=O)C(=O)[C@@]2(O)C(O)=C3C(=O)c4c(O)cccc4[C@@](C)(O)[C@H]3C[C@@H]12 [TETRACYCLINE]	> 10	2	–
O=C1c2c(O)cccc2C([C@@H]2O[C@H](CO)[C@@H](O)[C@H](O)[C@H]2O)c2cc(CO)cc(O)c21 (some centres undefined) [ALOIN]	> 10	2	–
Nc1c(S(=O)(=O)O)cc(Nc2ccc(Nc3ncccn3)cc2)c2c1C(=O)c1ccccc1C2=O	10	57	–

SMILES	Ki (P2Y purinoceptor 12 [1]) [µM]	inhibition (P2Y purinoceptor 12 [7]) [%]	further results
Nc1c(S(=O)(=O)O)cc(Nc2ccc(O)cc2)c2c1C(=O)c1ccccc1C2=O	10	50	–
Cc1cc(O)c2c(c1)C(=O)c1cc(O[C@@H]3OC[C@](O)(CO)[C@H]3O)cc(O)c1C2=O [FRANGULIN B]	> 10	4	–
Nc1c(S(=O)(=O)O)cc(Nc2cccc([N+](=O)[O-])c2)c2c1C(=O)c1ccccc1C2=O	> 10	17	–
O=C1c2c(O)ccc(O)c2C(=O)c2c(NCCNCCO)ccc(NCCNCCO)c21 [MITOXANTRONE]	> 10	–	–
Cc1cc(O)c2c(c1)C(=O)c1cc(O[C@@H]3O[C@@H](C)[C@H](O)[C@@H](O)[C@H]3O)cc(O)c1C2=O [FRANGULIN A]	> 10	4	–
Cc1cc(O)c2c(c1)C(=O)c1cccc(O)c1C2=O [CHRYSOPHANOL]	> 10	13	–
Nc1c(S(=O)(=O)O)cc(Nc2ccccc2O)c2c1C(=O)c1ccccc1C2=O	10	45	–
COc1cc(O)c2c(c1)C(=O)c1cc(C)cc(O)c1C2=O [PHYSCION]	> 10	7	–
O=C1c2cccc(O)c2C(=O)c2c(O)cc(CO)cc21 [ALOE-EMODIN]	> 10	2	–
Cc1cc(O)c2c(c1)C(=O)c1cc(O)cc(O)c1C2=O [EMODIN]	> 10	5	–
O=c1[nH]cc(F)c(=O)[nH]1 [FLUOROURACIL]	–	–	EC50 [16]: 53.2 µM; EC50 [17]: 5.71 µM
Cc1cc(C)c(Nc2cc(S(=O)(=O)O)c(N)c3c2C(=O)c2ccccc2C3=O)c(C)c1N	> 10	35	–
Nc1ccc(Nc2cc(S(=O)(=O)O)c(N)c3c2C(=O)c2ccccc2C3=O)cc1	> 10	30	–
Nc1ccccc1Nc1cc(S(=O)(=O)O)c(N)c2c1C(=O)c1ccccc1C2=O	> 10	37	–
Nc1c(S(=O)(=O)O)cc(NCc2ccccc2)c2c1C(=O)c1ccccc1C2=O	> 10	11	–
COc1ccc(CCNc2cc(S(=O)(=O)O)c(N)c3c2C(=O)c2ccccc2C3=O)cc1OC	> 10	23	–
